Source: PubChem (several laboratories)
Sampled rows, rich in hits. Any-hit rate of the full collection: about 2.9%.
GalR3 antag: human GalR3 antagonism; O60755; HEK293 GalR3-CNG cAMP membrane potential fluorescence; galR3 body fused to GalR1 C-terminus; inhibition, % at 3 µM; 0.44% of 360,000 active;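 active = inhibition above the screen-wide average plus 3 SD, cut at about 13% in these data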;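 note: forskolin and galanin both at EC90 stimulate the cells; cAMP rise reported by CNG channel membrane potential dye signal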
Target sequence (O60755 1-299 limits assumed): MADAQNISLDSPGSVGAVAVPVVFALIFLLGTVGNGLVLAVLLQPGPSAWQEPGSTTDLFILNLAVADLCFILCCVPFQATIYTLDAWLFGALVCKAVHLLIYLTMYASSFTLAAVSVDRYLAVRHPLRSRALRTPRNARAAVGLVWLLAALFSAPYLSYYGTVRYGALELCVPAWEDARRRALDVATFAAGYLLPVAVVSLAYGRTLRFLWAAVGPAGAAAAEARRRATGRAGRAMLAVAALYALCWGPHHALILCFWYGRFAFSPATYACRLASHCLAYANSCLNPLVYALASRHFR
MC4R barr agon: agonists of human melanocortin 4 receptor (MC4R) beta-arrestin | P32245 | U2OS MC4R beta-arrestin complementation, luminescence; percent of melanotan II response, DMSO zero | activation, % at 8.9 µM | 0.98% of 360,000 active | AID 540308;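 active = activation above a per-plate cutoff, the mean activation of sample wells on that plate plus 3 SD, cut at about 8% in these data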
MC4R antag cAMP: human MC4R antagonism in cAMP assay; P32245; MC4R-expressing cells, MTII-stimulated cAMP, LANCE TR-FRET; inhibition, % at 6.5 µM; 0.48% of 360,000 active; AID 540295;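 active = inhibition above its plate's cutoff, the mean of tested wells on that plate plus 3 SD, cut at about 29% in these data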
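Test system: U2OS cells stably expressing human melanocortin 4 receptor (MC4R); also added: Melanotan II challenge; compound: 6.5 µM single dose; timing: 30-min compound preincubation, 1-h Melanotan II challenge, 1-h detection, room temperature; signal: Eu-cAMP/anti-cAMP TR-FRET, emission 671 nm; repeats: one well per compound, no replicates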
H9c2 TAG inh: inhibitors of triacylglycerol accumulation; H9c2 cells, Nile Red lipid (TAG) fluorescence; cells loaded with 200 µM oleic acid; inhibition, % at 12.5 µM; AID 651582; 0.66% of 230,000 active;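 active = pattern-corrected inhibition of lipid staining of at least 50% with the nuclear-stain viability signal not falling by more than 50%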
Efflux pump mplx: inhibitors of Candida antifungal efflux pumps expressed in yeast | S. cerevisiae Candida pump triplex, Nile Red efflux | inhibition, % at 10 µM | 0.44% of 330,000 active | AID 485275;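 active = plate passing quality check with inhibition over a set limit, or well fluorescence over plate mean plus 4 SD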;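 note: Nile Red retained in pooled yeast measured as flow cytometry median fluorescence; higher means more Nile Red kept so more efflux inhibition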
Calb FLC: C. albicans growth modulation with fluconazole | C. albicans CaCi-2 + fluconazole, Alamar Blue growth, 48 h | growth inhibition, % (concentration not given with the values) | 0.57% of 300,000 active;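 active = growth inhibition above about 58% in most replicates, limit read from the data, passing the limit was not always enough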;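 note: all wells also contain fluconazole at 8 µg/ml as a sub-toxic cotreatment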
Hits are given with their value; – = inactive; · = no result given.

SMILES	GalR3 antag	MC4R barr agon	MC4R antag cAMP	H9c2 TAG inh	Efflux pump mplx	Calb FLC
COc1ccccc1-c1cccc(-c2nc(C(=O)N3CCCCC3)cc3c2[C@@H](CCO)N(S(=O)C(C)(C)C)C3)c1 (some centres not stated)	–	·	·	·	·	·
CC(=O)N1CCN(S(=O)(=O)c2cccc(C(=O)OCC(=O)NCc3ccccc3Cl)c2)CC1	–	–	–	–	·	·
O=C(NCc1ccco1)c1sc(=S)n2c1[nH]c(=O)c1ccccc12	–	–	–	·	–	93
Cc1ccc(NC(=O)OCc2cccs2)cc1	·	·	·	·	–	–
COCCCNC(=O)C[C@H]1C[C@@]2(C(=O)OC)C(=C[C@H](COCc3ccccc3)O[C@@H]2C)N(CCC2=CCCCC2)C1=O	–	·	·	·	·	·
COCCCn1c(C(=O)N2CCOCC2)cc2c(=O)n3cccc(C)c3nc21	–	–	–	–	–	–
Cc1ccc(S(=O)(=O)Nc2nc(-c3ccccc3)cs2)cc1	–	–	–	·	–	–
CCn1c(C)nc2cc(C(=O)N/N=C/c3ccc(O)c(O)c3O)ccc21	–	–	–	–	·	76.4
Cn1c(O)c(/C=N/NC(=O)c2cc3ccccc3cc2O)c2ccccc21	–	–	–	·	–	82.6
Cc1ccc(-c2[nH]ncc2/C=N/n2c(COc3ccccc3)nc3ccccc3c2=O)cc1	–	–	–	·	–	–
CCCN1C(=O)/C(=C/c2c(NCCCOCC)nc3c(C)cccn3c2=O)SC1=S	–	–	–	–	·	·
COC(=O)c1cc2c(c3c4cc(OC)ccc4n(S(=O)(=O)c4ccc(F)cc4)c13)C(=O)N(CC(C)C)C2	–	·	·	·	·	·
CCCn1nnc(NC(=O)c2ccc(Cl)cc2Cl)n1	–	–	–	–	–	–
CCOc1cc(/C=C2\SC(=S)N(NS(=O)(=O)c3ccccc3)C2=O)ccc1O	–	–	–	·	–	88
CCOC(=O)c1[nH]c2ccc(F)cc2c1NC(=O)c1ccccc1C(=O)O	–	–	–	·	–	85.1
CSc1ccc(/C=N\NC(=O)CNc2ccc(C)cc2)cc1	–	–	–	·	–	–
O=C(CSc1ncnc2c1nnn2-c1ccc(F)cc1)NCc1ccco1	–	–	–	·	–	–
CCc1ccc2[nH]c(=O)c(C3C(C#N)=C(N)Oc4c3ccc3cccnc43)cc2c1 (configuration not stated)	–	–	–	–	–	109.5
O=S(=O)(NCC(c1ccco1)N1CCN(c2ccc(F)cc2)CC1)c1ccc2c(c1)OCCO2 (configuration not stated)	–	–	–	·	–	114.0
Cc1cc(Cl)ccc1OCC(=O)N1CCCCC1	–	–	–	–	–	–
Cc1ccc(Nc2nc(N)nc(CCl)n2)c(C)c1	–	15	–	80	–	–
c1ccc(-c2c[n+]3c(n2-c2ccccc2)CCC3)cc1	–	–	–	–	–	–
Brc1ccc(NCc2cccc3ccccc23)nc1	–	–	–	–	–	–
COCCCN1C(=O)C(CC(=O)NC2CC2)CC(C(=O)N(C(C)C)C(C)C)=C1C (configuration not stated)	–	·	·	·	·	·
Cc1cccc(Cc2cnc(N3C(=N)SC(C)C3=O)s2)c1 (configuration not stated)	–	–	–	–	–	93.9
SMILES	GalR3 antag	MC4R barr agon	MC4R antag cAMP	H9c2 TAG inh	Efflux pump mplx	Calb FLC
O=C(NCc1ccccc1)C1c2ccccc2OCC(=O)N1Cc1ccc2c(c1)OCO2 (configuration not stated)	–	·	·	·	·	·
CSCCC(NC=O)C(=O)NC(C)C(=O)O (configuration not stated)	·	–	–	–	·	·
CC(C)(C)c1ccccc1NC(=O)c1c(O)c2cccc3c2n(c1=O)CC3	·	·	·	·	–	81.8
Cc1c2cnn(CC(=O)N3CCOCC3)c(=O)c2c(C)n1Cc1ccc(F)cc1	·	–	–	–	·	·
Cc1noc2ncnc(Sc3ccc(Cl)cc3)c12	–	–	–	–	–	85.7
COc1cc(/C=C(\C#N)c2nc3ccccc3s2)cc([N+](=O)[O-])c1O	–	–	–	·	·	87.9
Cc1nc(NC(=O)c2c(-c3ccccc3)noc2C)sc1C(=O)N(C)C	–	–	–	–	–	120.4
CC(C)CCNC(=O)c1cc(S(=O)(=O)N2CCC3(CC2)OCCO3)ccc1F	–	–	–	–	·	·
CCN(CC)C(=O)c1ccc(Cc2cn(C)c3ccccc23)nc1	–	–	–	–	·	·
CCOC(=O)C1=C(c2ccccc2)NC(=O)NC1c1ccc(O)c(Cl)c1 (configuration not stated)	–	52.2	–	–	–	–
O=C(/C=C/c1ccccc1)NC(=S)Nc1ccc(N2CCOCC2)cc1	–	14	–	·	–	–
